Sampled rows, rich in hits. Any-hit rate of the full collection: about 2.9%.
M1 PAM parental: nonselective calcium activators in parental CHO-K1 cells, primary screen, counter-screen for M1 PAM project, cell-based, Fluo-8 calcium fluorescence, full deck, 1536-well. actives 0.02% (n = 360,000). activation, % at 3 µM. ATP EC20; 0% at ATP EC20, 100% at ATP max;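 active means activation above the run cutoff, the mean activation of all test compounds plus 3 SD, cut at about 40% in these data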;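 further: peak over basal fluorescence ratio in a 140 s read after ATP addition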
CHO-K1 Ca antag: counter-screen for M1 antagonists: effect in parental CHO-K1 cells; ATP-induced calcium, Fluo-8 fluorescence; inhibition, % at 3 µM; actives 0.6% (n = 360,000); AID 602250;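 active means inhibition above a per-plate cutoff, the plate's mean sample inhibition plus 3 SD, cut at about 24% in these data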;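 further: 0% = DMSO plus EC80 ATP and 100% = DMSO alone without ATP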
OX1R antag-1: OX1R (HCRTR1) antagonists, primary screen, fluorescence, CHO/OX1R cells, Fluo-8 calcium, orexin A; Orexin/Hypocretin receptor type 1 (Homo sapiens), O43613; Fluo-8 calcium fluorescence; inhibition, % at 5 µM; actives 0.43% (n = 330,000); AID 434989, 2010;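 active means inhibition above its plate's threshold, mean inhibition of all tested compounds on the plate plus 3 SD, cut at about 37% in these data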;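 further: 0% = orexin A challenge wells and 100% = SB-334867-A antagonist wells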
Target sequence (O43613 whole entry, looked up): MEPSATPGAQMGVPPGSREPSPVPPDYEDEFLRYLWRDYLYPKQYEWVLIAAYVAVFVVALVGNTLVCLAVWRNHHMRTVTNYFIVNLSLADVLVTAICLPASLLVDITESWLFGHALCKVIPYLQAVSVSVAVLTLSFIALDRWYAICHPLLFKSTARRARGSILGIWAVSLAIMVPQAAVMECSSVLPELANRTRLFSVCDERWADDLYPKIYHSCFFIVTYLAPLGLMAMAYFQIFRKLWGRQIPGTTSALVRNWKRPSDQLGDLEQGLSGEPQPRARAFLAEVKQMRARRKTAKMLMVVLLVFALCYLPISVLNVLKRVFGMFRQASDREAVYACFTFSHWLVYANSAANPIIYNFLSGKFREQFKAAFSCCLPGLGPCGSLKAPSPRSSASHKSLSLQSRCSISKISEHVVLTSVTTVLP
M1 ag parental: counter-screen for M1 agonists: effect in parental CHO-K1 cells. Fluo-8 calcium fluorescence; scaled to maximal ATP response, vehicle zero. actives 0.48% (n = 360,000). activation, % at 3 µM. AID 602248, 2012; in the data active means activation above about 15%;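 further: untransfected CHO-K1 host cells lacking M1 receptor as counterscreen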
OX1R antag-2: antagonists of human orexin 1 receptor (OX1R). Orexin/Hypocretin receptor type 1 (Homo sapiens), O43613. OX1R-expressing cells, FRET antagonist read-out. inhibition, % at 6.6 µM. actives 1.8% (n = 330,000); in the data active means inhibition mostly above about 38%, no sharp cut-off; inactive means mostly below about 40%;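 further: 0% = agonist challenge alone and 100% = reference antagonist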
CHO parental Ca: ATP-evoked calcium signal inhibitors, parental CHO, primary screen, counter-screen for OX1R antagonist project, cell-based, fluorescence, Fluo-8 calcium dye. actives 0.63% (n = 330,000). inhibition, % at 5.6 µM. parental CHO-K1, ATP-induced calcium, Fluo-8 fluorescence;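 active means inhibition above that plate's mean sample inhibition plus 3 SD, cut at about 26% in these data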;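 further: 0% = ATP-challenged DMSO wells and 100% = DMSO wells without ATP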
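Measured by: calcium-sensitive Fluo-8 fluorescence / Test system: CHO parental line / Controls: ATP-challenged DMSO wells low, unchallenged DMSO wells high / Measure: % inhibition / Compound: single nominal dose of 5.6 µM per compound / Replicates: single well per compound, no replicates / Reagent: ATP as calcium-mobilizing challenge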
OX1R Ca confirm: OX1R (HCRTR1) antagonists, confirmation, fluorescence, CHO/OX1R cells, Fluo-8 calcium, orexin A. shares compounds with OX1R antag-1. AID 492963, 2010. inhibition, % at 5 µM. orexin A calcium Fluo-8 fluorescence. actives 38% (n = 1,100); in the data active means inhibition above about 29%;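 further: 0% = agonist challenge alone and 100% = reference antagonist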
CHO Ca counter: ATP-evoked calcium inhibition in parental CHO, counter-screen for OX1R antagonist project, cell-based, fluorescence, CHO-K1, triplicate | shares compounds with OX1R antag-1 | ATP-induced calcium, Fluo-8 fluorescence | inhibition, % at 5.6 µM | actives 9.3% (n = 1,100);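 active means inhibition above a per-plate limit, the mean inhibition of that plate's test compounds plus 3 SD, cut at about 25% in these data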;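 further: 0% = ATP challenge with DMSO and 100% = DMSO without ATP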
Active calls of the source: *.

How did CN(C)c1ccc(/C=C/C=C2/SC(=S)N(c3ccccc3)C2=O)cc1 do in these assays?
M1 PAM parental: 14; CHO-K1 Ca antag: 13; OX1R antag-1: 36; M1 ag parental: 6; OX1R antag-2: 9; CHO parental Ca: 27; OX1R Ca confirm: 57*; CHO Ca counter: 60*

Results for CCCc1nc2ccc(C)cn2c1Cc1cccc(Cl)c1 ?
M1 PAM parental: 9; CHO-K1 Ca antag: -7; M1 ag parental: 4

Results for COC(=O)[C@@H](Cc1ccc(O)cc1)NC(=O)[C@H]1CCC(=O)N1C(=O)OCc1ccccc1 ?
M1 PAM parental: 8; CHO-K1 Ca antag: 6; OX1R antag-1: -18; M1 ag parental: 0; OX1R antag-2: 10; CHO parental Ca: -15

What do the screens show for `C#Cc1ccc(CN2CCC(C(=O)Nc3ccc(Oc4ccccc4)nc3)CC2)cc1`?
M1 PAM parental: 15; CHO-K1 Ca antag: -6; OX1R antag-1: -2; M1 ag parental: 9; OX1R antag-2: 1; CHO parental Ca: 3

Results for C[C@H](CO)N1C[C@H](C)[C@H](CN(C)C(=O)Nc2ccccc2)OCc2cnnn2CCCC1=O ?
M1 PAM parental: 9; CHO-K1 Ca antag: 1; M1 ag parental: 0

What do the screens show for `CSc1cccc(NC(N)=O)c1`?
M1 PAM parental: 3; CHO-K1 Ca antag: 1; OX1R antag-1: -9; M1 ag parental: 0; OX1R antag-2: 1; CHO parental Ca: 7

Results for COc1cccc(-c2cnc(C(O)c3ccc(C(C)(C)C)cc3)[nH]2)c1 (stereo not drawn) ?
M1 PAM parental: -10; CHO-K1 Ca antag: 0; M1 ag parental: 1

Results for O=C(CSc1nnc2ccccn12)NNC(=O)c1ccccc1 ?
M1 PAM parental: 5; CHO-K1 Ca antag: -12; OX1R antag-1: -10; M1 ag parental: -1; OX1R antag-2: 10; CHO parental Ca: -12

What do the screens show for `O=C(CCCn1ncn2c(cc3occc32)c1=O)NCc1cccc(Cl)c1`?
M1 PAM parental: 14; CHO-K1 Ca antag: -11; OX1R antag-1: -15; M1 ag parental: 0; OX1R antag-2: 9; CHO parental Ca: -19

How did O=C(COC(=O)c1cc(Br)ccc1O)Nc1cc(S(=O)(=O)N2CCCC2)ccc1Cl do in these assays?
M1 PAM parental: -13; CHO-K1 Ca antag: 5; M1 ag parental: 0

How did CCN(CC)CCNC(=O)CCc1c(C)nc2c(c(C)nn2-c2ccc(C)cc2)c1C do in these assays?
M1 PAM parental: 12; CHO-K1 Ca antag: -9; M1 ag parental: 3

What do the screens show for `O=C(O)C1CC=C(Cl)CC1C(=O)NC1CCCCC1` (stereo not drawn)?
M1 PAM parental: -19; CHO-K1 Ca antag: 10; OX1R antag-1: -3; M1 ag parental: 0; OX1R antag-2: 0; CHO parental Ca: 3

How did Cc1c(C)n(-c2ccccc2)c2ncnc(NCCN(C)C)c12 do in these assays?
M1 PAM parental: 14; CHO-K1 Ca antag: -3; OX1R antag-1: -32; M1 ag parental: 4; OX1R antag-2: -6; CHO parental Ca: -2

What do the screens show for `C[C@@H]1CN([C@@H](C)CO)C(=O)c2cccc(NC(=O)Nc3ccc(F)cc3)c2O[C@@H]1CN(C)Cc1ccc(Oc2ccccc2)cc1`?
M1 PAM parental: 14; CHO-K1 Ca antag: 3; OX1R antag-1: 52*; M1 ag parental: 2; OX1R antag-2: 4; CHO parental Ca: 28; OX1R Ca confirm: 62*; CHO Ca counter: 24

How did O=C(COC(=O)[C@H](Cc1ccccc1)NC(=O)c1ccco1)Nc1ccccc1OC(F)F do in these assays?
M1 PAM parental: 7; CHO-K1 Ca antag: -12; OX1R antag-1: -15; M1 ag parental: 1; OX1R antag-2: 3; CHO parental Ca: -11

How did Cc1ccc(/C=c2\sc3n(c2=O)CN(c2ccc(Br)cc2)CN=3)o1 do in these assays?
M1 PAM parental: 1; CHO-K1 Ca antag: -2; OX1R antag-1: 8; M1 ag parental: 0; OX1R antag-2: 23; CHO parental Ca: 3

Results for COc1ccc(C(NC(=O)C(C)C)c2ccc3cccnc3c2O)cc1 (stereo not drawn) ?
M1 PAM parental: 20; CHO-K1 Ca antag: -20; OX1R antag-1: -32; M1 ag parental: 1; OX1R antag-2: 18; CHO parental Ca: -16

What do the screens show for `O=C(CCc1ccc(S(=O)(=O)N2CCOCC2)cc1)Nc1ccc2c(c1)OCCO2`?
M1 PAM parental: 4; CHO-K1 Ca antag: -11; OX1R antag-1: -5; M1 ag parental: 1; OX1R antag-2: 9; CHO parental Ca: -8

How did CCOC(=O)c1ccccc1NC(=O)c1ccccc1SC do in these assays?
M1 PAM parental: -8; CHO-K1 Ca antag: 10; OX1R antag-1: 53*; M1 ag parental: 0; OX1R antag-2: 7; CHO parental Ca: 5; OX1R Ca confirm: -15; CHO Ca counter: -20

How did O=C(Cn1ncc(Cl)c(Cl)c1=O)c1ccc(Cl)cc1 do in these assays?
M1 PAM parental: -1; CHO-K1 Ca antag: -5; OX1R antag-1: 22; M1 ag parental: 0; OX1R antag-2: 14; CHO parental Ca: 13; OX1R Ca confirm: 43*; CHO Ca counter: 31*

How did O=C1OC(/C=C/c2ccccc2)=NC/1=C\c1cccnc1 do in these assays?
M1 PAM parental: 12; CHO-K1 Ca antag: -9; OX1R antag-1: 50*; M1 ag parental: 0; OX1R antag-2: 23; CHO parental Ca: 6; OX1R Ca confirm: 4; CHO Ca counter: 1

Results for CN1C2CCC1/C(=C/c1cccn1C)C(=O)/C2=C\c1cccn1C ?
M1 PAM parental: 8; CHO-K1 Ca antag: 4; OX1R antag-1: 38; M1 ag parental: 3; OX1R antag-2: 37; CHO parental Ca: 23; OX1R Ca confirm: 19; CHO Ca counter: 12

High-throughput results as filed in PubChem BioAssay.
